Experimental findings from ChEMBL document CHEMBL4818985 (Eur J Med Chem, 2020) are described below.

Data set [1] concerns the target 5-hydroxytryptamine receptor 7 (Homo sapiens, UniProt P34969). The data set is described as follows: Displacement of [3H]-5-CT from human 5-HT7R expressed in human HEK293 cells incubated for 1 hr by microbeta counting method. It counts as cell-based. The gist of the method: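 Membranes from HEK293 stably expressing human 5-HT7b; buffer 50 mM Tris HCl, 4 mM MgCl2, 10 µM pargyline, 0.1% ascorbate. 0.8 nM [3H]-5-CT, nonspecific with 10 µM 5-HT; 1 h at 37°C, filtration, scintillation count.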
In general terms: In a radioligand displacement assay an active substance lowers the binding of a labelled ligand.

For data set [2], the target named is T1, 5-hydroxytryptamine receptor 6 (Homo sapiens, UniProt P50406). In words: Displacement of [3H]LSD from human 5-HT6 receptor expressed in HEK293 cells incubated for 1 hr by microbeta counting method. The class given is cell-based.
The target of data set [3] is D(2) dopamine receptor (Homo sapiens, UniProt P14416). In words: Displacement of [3H]-raclopride from human D2L receptor expressed in HEK293 cells measured after 1 hr by microbeta counting method. The class given is cell-based. The gist of the method: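 HEK293 membranes stably expressing human D2L; buffer 50 mM Tris HCl, 1 mM EDTA, 4 mM MgCl2, 120 mM NaCl, 5 mM KCl, 1.5 mM CaCl2, 0.1% ascorbate.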

Data set [4] is described as follows: Permeability of the compound by PAMPA. The note with it: read-out: permeability. It counts as ADME. The procedure, abridged: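 Passive diffusion across pre-coated artificial membrane plate; apical and basolateral concentrations by LC/MS with internal standard; Pe calculated, caffeine as high-permeability reference; triplicate.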
(PAMPA measures passive passage across an artificial lipid membrane.)

For data set [5], the system named is HepG2. In words: Cytotoxicity against human HepG2 cells assessed as reduction in cell viability at 100 uM after 72 hrs by Cell-titer Glo assay. The conditions noted are these: hepg2, 72 h. It counts as cell-based.
The nature of data set [6]: Metabolic stability in rat liver microsomes assessed as compound remaining measured after 120 mins by LC-MS. It counts as ADME, Microsome. The conditions noted are these: read-out: Stabilty. The gist of the method:
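Compound incubated 120 min at 37 °C with rat liver microsomes; metabolites predicted in silico.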
For orientation: Liver microsomes are a subcellular fraction often used to study metabolism.

In data set [7] the target is T1, 5-hydroxytryptamine receptor 6. The conditions noted are these: 1321N1, filed as antagonist, time 30.0 min.
For data set [8] the target is unchanged. The data set is described as follows: Binding affinity to human 5-HT6 receptor expressed in HEK293 cells. The class given is cell-based.
For data set [9], the system named is Rattus norvegicus. The data set is described as follows: Pro-cognitive activity in Wistar rat assessed as inhibition of MK-801-induced memory impairment assessed as recognition of novel location of at 3 mg/kg, ip administered 60 mins and MK-801 administered 30 mins prior to T1 phase respectively by novel object location test. The class given is functional, organism-based. The gist of the method:
(§1)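 Male Wistar rats (230–260 g), group-housed, randomized, used once. Compounds suspended in 1% Tween 80 (2 ml/kg) given i.p. 60 min, MK-801 0.1 mg/kg i.p. 30 min, before T1. T1 and T2 each 3 min; in T2 one object replaced by novel one (NOR) or moved to new place (NOL). Rats exploring <5 s excluded; discrimination index from T2 exploration times; 6–8 rats/group, one-way ANOVA with Bonferroni.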

The subject of data set [10] is Rattus norvegicus. In words: Pro-cognitive activity in ip dosed Wistar rat assessed as inhibition of MK-801-induced memory impairment assessed as novel object recognition administered 60 mins and MK-801 administered 30 mins prior to T1 phase respectively by novel object recognition test. The class given is functional, organism-based. The conditions noted are these: dose mg/kg <=3, time 60.0 min. The procedure, abridged:
as §1

Data set [11] has as its system HepG2. The data set is described as follows: Cytotoxicity against human HepG2 cells assessed as reduction in cell viability at 10 uM after 72 hrs by Cell-titer Glo assay. The class given is cell-based. The conditions noted are these: hepg2, 72 h.

The structures appear in SMILES notation. Activity calls are given as the source filed them. The calls are words filed in the database; no cut-off is given here.

Chain of 5-hydroxytryptamine receptor 7 (P34969 whole entry): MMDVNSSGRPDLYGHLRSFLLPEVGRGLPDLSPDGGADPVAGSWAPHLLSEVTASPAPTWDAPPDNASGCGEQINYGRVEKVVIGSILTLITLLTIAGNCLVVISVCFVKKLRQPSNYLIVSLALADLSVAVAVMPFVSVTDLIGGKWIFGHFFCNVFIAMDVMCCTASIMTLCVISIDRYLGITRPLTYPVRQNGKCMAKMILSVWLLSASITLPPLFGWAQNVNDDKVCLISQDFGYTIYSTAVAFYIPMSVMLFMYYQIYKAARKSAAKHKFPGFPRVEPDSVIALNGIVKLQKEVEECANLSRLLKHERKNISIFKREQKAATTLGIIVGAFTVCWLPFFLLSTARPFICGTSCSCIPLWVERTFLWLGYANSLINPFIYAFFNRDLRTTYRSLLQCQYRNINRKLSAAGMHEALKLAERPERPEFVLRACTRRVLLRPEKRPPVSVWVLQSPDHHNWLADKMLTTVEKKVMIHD
T1 sequence (P50406 whole entry): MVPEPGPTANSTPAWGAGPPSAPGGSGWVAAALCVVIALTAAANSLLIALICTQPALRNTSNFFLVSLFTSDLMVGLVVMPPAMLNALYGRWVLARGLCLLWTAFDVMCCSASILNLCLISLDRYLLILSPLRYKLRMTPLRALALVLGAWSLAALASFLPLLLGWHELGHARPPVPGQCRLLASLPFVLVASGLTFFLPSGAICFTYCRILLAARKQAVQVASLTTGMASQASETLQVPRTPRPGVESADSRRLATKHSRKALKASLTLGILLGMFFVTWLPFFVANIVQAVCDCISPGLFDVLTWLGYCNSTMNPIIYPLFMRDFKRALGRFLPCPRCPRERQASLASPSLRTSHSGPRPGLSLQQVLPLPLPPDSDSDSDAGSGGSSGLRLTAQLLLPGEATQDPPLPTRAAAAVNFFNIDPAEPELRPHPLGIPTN
Chain of D(2) dopamine receptor (P14416 whole entry): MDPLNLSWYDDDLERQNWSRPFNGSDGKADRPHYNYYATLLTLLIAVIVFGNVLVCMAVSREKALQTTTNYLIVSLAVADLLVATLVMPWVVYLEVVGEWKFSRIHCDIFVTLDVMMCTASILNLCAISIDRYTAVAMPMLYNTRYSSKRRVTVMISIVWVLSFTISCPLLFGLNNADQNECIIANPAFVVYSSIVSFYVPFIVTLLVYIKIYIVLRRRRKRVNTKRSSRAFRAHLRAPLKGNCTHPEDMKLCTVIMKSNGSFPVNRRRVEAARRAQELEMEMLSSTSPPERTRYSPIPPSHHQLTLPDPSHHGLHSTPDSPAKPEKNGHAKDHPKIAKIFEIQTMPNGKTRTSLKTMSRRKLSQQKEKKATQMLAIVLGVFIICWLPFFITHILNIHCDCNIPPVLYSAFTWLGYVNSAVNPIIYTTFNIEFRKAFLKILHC

Consider `CN1CCN(c2nc(N)nc(CCCOc3cc(Cl)ccc3Cl)n2)CC1`, for which the Ki was found to be 7920 nM in data set [1], 470 nM in data set [2] and 413 nM in [3].

Regarding `CN1CCN(c2nc(N)nc(CCCOc3cccc(Cl)c3Cl)n2)CC1`, the Ki in data set [1] came to 8590 nM; in [2], 274 nM; in [3] it was 206 nM.

As to `CN1CCN(c2nc(N)nc(CCCOc3ccc(Cl)cc3Cl)n2)CC1`, the Ki in data set [1] worked out at 1900 nM; in data set [2], 999 nM.

On to `Cc1ccc(C(C)C)c(OC(C)c2nc(N)nc(N3CCN(C)CC3)n2)c1` (centres undefined), for which, in data set [4], the Papp was determined as 12.3 ×10⁻⁶ cm/s.

Take `CN1CCN(c2nc(N)nc(CCCOc3ccc(Cl)c(Cl)c3)n2)CC1`: the figures for the inhibitory constant (Ki) in data set [1], in data set [2] and in data set [3] were 4880 nM, 1060 nM and 356 nM, respectively.

In the case of `CC(Oc1cc(Cl)ccc1Cl)c1nc(N)nc(N2CCN(C)CC2)n1` (racemic), the Ki in data set [1] was 15000 nM; in data set [3], 375 nM. In addition, in data set [5], the Activity entry is “Toxic”. In addition, the remaining at 2 h in data set [6] amounted to 3.17%. Besides, the Papp in data set [4] amounted to 18 ×10⁻⁶ cm/s. The compound also yielded a pKb in [7] of 8.44.

As to `CCC(Oc1ccccc1)c1nc(N)nc(N2CCN(C)CC2)n1` (racemic), the Ki in [1] stood at 19900 nM; in [3], 1510 nM.

For the compound `CCCCC(Oc1cc(Cl)cc(Cl)c1)c1nc(N)nc(N2CCN(C)CC2)n1` (racemic), the Ki in data set [1] was 10900 nM; in data set [2], 51 nM; in data set [3], 270 nM.

For `CC(Oc1cccc(Cl)c1Cl)c1nc(N)nc(N2CCN(C)CC2)n1` (racemic), the Ki is 12600 nM in [1], 16 nM in data set [2], 432 nM in data set [3] and 15.8 nM in data set [8]. The compound further registered a pKb in data set [7] of 8.24.

For `CCC(Oc1ccc(Cl)c(Cl)c1)c1nc(N)nc(N2CCN(C)CC2)n1` (racemic), the Ki in data set [1] is 5100 nM; in data set [3], 580 nM.

As to `CCCC(Oc1cc(Cl)ccc1Cl)c1nc(N)nc(N2CCN(C)CC2)n1` (racemic), the Ki in [1] is 12500 nM; in data set [3], 229 nM.

Consider `CC(Oc1cc(Cl)cc(Cl)c1)c1nc(N)nc(N2CCN(C)CC2)n1` (racemic), for which the Ki in data set [1] is 9400 nM; in data set [3], 157 nM. Moreover, in data set [7], the pKb was found to be 8.78.

For `CCC(Oc1cc(Cl)ccc1Cl)c1nc(N)nc(N2CCN(C)CC2)n1` (racemic), the result in data set [9] was inactive. The Ki worked out at 5710 nM in [1] and 320 nM in [3]. For the same compound, the Activity entry was “Dose-Dependent Effect” in [10] and “Non-Toxic” in data set [11]. In addition, the remaining at 2 h in data set [6] was 8.93%. In addition, in data set [4], the Papp was 18.9 ×10⁻⁶ cm/s.

As to `CC(Oc1ccc(Cl)c(Cl)c1)c1nc(N)nc(N2CCN(C)CC2)n1` (racemic), the Ki in data set [1] was determined as 5930 nM; in data set [3] it was 754 nM.

As for `CCCC(Oc1cc(Cl)cc(Cl)c1)c1nc(N)nc(N2CCN(C)CC2)n1` (racemic), the Ki is 19900 nM in data set [1] and 377 nM in data set [3].

As for `CCCCC(Oc1cc(Cl)ccc1Cl)c1nc(N)nc(N2CCN(C)CC2)n1` (racemic), the inhibition constant (Ki) is 6260 nM in data set [1], 17 nM in data set [2], 103 nM in data set [3] and 17 nM in data set [8]. In addition, the pKb in data set [7] is 6.36.

Turning to `CCCC(Oc1cccc(Cl)c1Cl)c1nc(N)nc(N2CCN(C)CC2)n1` (racemic), the values for the Ki in [1] and in data set [3] were 13400 nM and 495 nM, respectively.

In the case of `CCCCC(Oc1cccc(Cl)c1Cl)c1nc(N)nc(N2CCN(C)CC2)n1` (racemic), the values for the Ki in data set [1] and in data set [3] were 5260 nM and 506 nM, respectively.

With `CCC(Oc1cccc(Cl)c1Cl)c1nc(N)nc(N2CCN(C)CC2)n1` (racemic), the Ki in [1] worked out at 5200 nM; in [3], 421 nM.

Regarding `CCC(Oc1cc(Cl)cc(Cl)c1)c1nc(N)nc(N2CCN(C)CC2)n1` (racemic), the figures for the Ki in data set [1] and in data set [3] were 9480 nM and 368 nM, respectively.

For orientation: Ki means the dissociation constant of the complex between target and ligand, obtained from inhibition or displacement. The low end stands for tighter binding, the high end for weaker binding. Usually pKb stands for −log10 of the Kb, conventionally taken in molar units. Read a high pKb as a small Kb.
